Data reported in ChEMBL document CHEMBL2424526, “Thrombin inhibitory activity of some polyphenolic compounds” (Med Chem Res, 2013).
Active and inactive are the calls of the source. No cut-off for these calls is given here.

Assays:
[1] = target: T1, Prothrombin (Homo sapiens, UniProt P00734); assay: Inhibition of human thrombin amidolytic activity using D-Phe-Pip-Arg-pNA as substrate at 0.1 to 1000 uM preincubated for 10 mins followed by substrate addition measured every 12 secs for 10 mins by spectrophotometric analysis
Method in brief: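 Human plasma thrombin (17.6 nM in 50 mM TBS pH 7.4) preincubated 10 min at 37 °C with compound (from 10 mM stocks in 50% DMSO; final DMSO 5%, final thrombin 15.8 nM), then added to 3 mM D-Phe-Pip-Arg-pNA stock.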

[2] = target: T1, Prothrombin; assay: Inhibition of human thrombin assessed as inhibition of fibrinogen polymerization at 1000 uM preincubated for 10 mins followed by fibrionogen addition measured for 20 mins
Method in brief: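 Thrombin preincubated 10 min at 37 °C with compound, then added to human fibrinogen (3 mg/ml) in 50 mM TBS, 5 mM CaCl2, pH 7.4; final thrombin 10.4 nM. Turbidity at 595 nm read every 12 s for 20 min at 37 °C. Vmax expressed as % of solvent control; mean ± SD of 12 independent experiments in duplicate.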

[3] = target: Urokinase-type plasminogen activator (Homo sapiens, UniProt P00749); assay: Inhibition of urokinase amidolytic activity (unknown origin)
[4] = target: Trypsin (Homo sapiens, UniProt P07477+P07478+P35030); assay: Inhibition of trypsin amidolytic activity (unknown origin); type: protein assay
[5] = target: T1, Prothrombin; assay: Inhibition of thrombin (unknown origin) assessed as hydrolysis of N-benzoyl-phenylalanylvalyl-arginine-paranitroanilide
[6] = target: T1, Prothrombin; assay: Competitive inhibition of human thrombin using D-Phe-Pip-Arg-pNA as substrate preincubated for 10 mins followed by substrate addition measured every 12 secs for 10 mins by Lineweaver-Burk plot analysis
[7] = target: T1, Prothrombin; assay: Inhibition of human thrombin assessed as equilibrium association constant at 50 to 1000 uM by BIAcore analysis
[8] = target: T1, Prothrombin; assay: Inhibition of human thrombin assessed as response unit at 1000 uM by BIAcore analysis
Method in brief: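 Thrombin amine-coupled on a CM5 chip (NHS/EDC, acetate pH 6.0), 25 °C, PBS pH 7.4 running buffer. Polyphenol (100 μl) injected for 600 s at 10 μl/min, followed by 200 s PBS dissociation. Bound level read in RU. Channel regenerated with 0.1 M NaOH and 0.1 M HCl.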

[9] = target: T1, Prothrombin; assay: Inhibition of human thrombin assessed as decrease in platelet aggregation at 25 to 250 uM preincubated for 10 mins measured for 10 mins by dual channel chrono-log aggregometric analysis
Method in brief: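 Human plasma thrombin (17.6 nM in 50 mM TBS, pH 7.4) preincubated 10 min at 37 °C with compound from 50% DMSO stock (9:1 v/v). Added to gel-filtered human platelets in modified Tyrode's buffer (1.5 × 10^5/μl), pre-warmed 5 min at 37 °C with stirring; final thrombin 2.4 nM, DMSO 0.77%. Turbidimetric aggregation followed for 10 min. Given as % of solvent control; eight independent experiments in duplicate.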

[10] = target: T1, Prothrombin; assay: Inhibition of human thrombin assessed as inhibition of fibrinogen alpha-polymer formation at 250 uM after 15 mins by SDS-PAGE analysis
Method in brief: (§1)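 Thrombin preincubated 10 min at 37 °C with compound, then mixed with human fibrinogen (3 mg/ml, containing factor XIII) in 50 mM TBS with 5 mM CaCl2; final thrombin 10.4 nM, 37 °C. Stopped at 5, 15, 30 min with urea/SDS/β-mercaptoethanol buffer. Run on 7.5% SDS-PAGE, Coomassie stained, scored for γ–γ dimer and α-polymer bands.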

[11] = target: T1, Prothrombin; assay: Inhibition of human thrombin assessed as inhibition of fibrinogen gamma-gamma chain formation at 250 uM after 15 mins by SDS-PAGE analysis; method in brief: as §1
[12] = target: T1, Prothrombin; assay: Inhibition of human thrombin assessed as inhibition of fibrinogen alpha-polymer formation at 250 uM after 5 mins by SDS-PAGE analysis; method in brief: as §1
[13] = target: T1, Prothrombin; assay: Inhibition of human thrombin assessed as inhibition of fibrinogen gamma-gamma chain formation at 250 uM after 5 mins by SDS-PAGE analysis; method in brief: as §1
[14] = target: T1, Prothrombin; assay: Inhibition of human thrombin assessed as inhibition of fibrinogen polymerization preincubated for 10 mins followed by fibrionogen addition measured for 20 mins
Method in brief: (§2)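 Thrombin preincubated with compound 10 min at 37 °C, then added (final 10.4 nM) to human fibrinogen (3 mg/ml) in 50 mM TBS with 5 mM CaCl2, pH 7.4. Turbidity at 595 nm read every 12 s for 20 min at 37 °C. Vmax expressed as % of solvent control; 12 independent experiments in duplicate.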

[15] = target: T1, Prothrombin; assay: Inhibition of human thrombin amidolytic activity using D-Phe-Pip-Arg-pNA as substrate preincubated for 10 mins followed by substrate addition measured every 12 secs for 10 mins by spectrophotometric analysis
[16] = target: T1, Prothrombin; assay: Inhibition of human thrombin assessed as decrease in platelet aggregation preincubated for 10 mins measured for 10 mins by dual channel chrono-log aggregometric analysis
Method in brief: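 Gel-filtered (BSA–Sepharose 2B) human platelets at 1.5 × 10^5/μl in modified Tyrode's buffer pH 7.4, prewarmed 5 min at 37 °C with stirring. Thrombin (final 2.4 nM) preincubated 10 min at 37 °C with compound, then added. Turbidimetric aggregation recorded 10 min (0.77 % DMSO final). Result given as % of control; eight independent experiments in duplicate.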

[17] = target: T1, Prothrombin; assay: Inhibition of human thrombin assessed as inhibition of band decaying corresponding to fibrinogen Aalpha chains at IC50 after 30 mins by SDS-PAGE analysis
Method in brief: (§3)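 Fibrinogen isolated from human plasma, containing factor XIII (3 mg/ml in 50 mM TBS, 5 mM CaCl2), mixed with thrombin (final 10.4 nM) that was preincubated with compound. Incubated at 37 °C and stopped at 5, 15 or 30 min with urea/SDS/β-mercaptoethanol buffer. Run on 7.5 % SDS-PAGE with Coomassie stain. Aα, γ, γ–γ dimer and α-polymer bands scored.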

[18] = target: T1, Prothrombin; assay: Inhibition of human thrombin assessed as inhibition of band decaying corresponding to fibrinogen gamma chains at IC50 after 30 mins by SDS-PAGE analysis; method in brief: as §3
[19] = target: T1, Prothrombin; assay: Inhibition of human thrombin assessed as inhibition of fibrinogen alpha polymer formation at IC50 after 15 mins by SDS-PAGE analysis; method in brief: as §3
[20] = target: T1, Prothrombin; assay: Inhibition of human thrombin assessed as inhibition of fibrinogen alpha-polymer formation at IC50 after 5 mins by SDS-PAGE analysis; method in brief: as §3
[21] = target: T1, Prothrombin; assay: Inhibition of human thrombin assessed as inhibition of fibrinogen gamma-gamma chain formation at IC50 after 5 mins by SDS-PAGE analysis; method in brief: as §3
[22] = target: T1, Prothrombin; assay: Inhibition of human thrombin assessed as inhibition of fibrinogen gamma-gamma chain formation at IC50 after 15 mins by SDS-PAGE analysis; method in brief: as §3
[23] = target: T1, Prothrombin; conditions: 5 uM
[24] = target: T1, Prothrombin; assay: Inhibition of human thrombin assessed as inhibition of band decaying corresponding to fibrinogen gamma chains at 15 uM after 5 mins by SDS-PAGE analysis; method in brief: as §3
[25] = target: T1, Prothrombin; assay: Inhibition of human thrombin assessed as inhibition of band decaying corresponding to fibrinogen Aalpha chains at 15 uM after 5 mins by SDS-PAGE analysis; method in brief: as §3
[26] = target: T1, Prothrombin; assay: Inhibition of human thrombin assessed as inhibition of fibrinogen alpha-polymer formation at 15 uM after 5 mins by SDS-PAGE analysis; method in brief: as §3
[27] = target: T1, Prothrombin; assay: Inhibition of human thrombin assessed as inhibition of fibrinogen gamma-gamma chain formation at 15 uM after 5 mins by SDS-PAGE analysis; method in brief: as §3
[28] = target: T1, Prothrombin; assay: Inhibition of human thrombin assessed as inhibition of fibrinogen polymerization at 50 uM preincubated for 10 mins followed by fibrionogen addition measured for 20 mins; method in brief: as §2
[29] = target: T1, Prothrombin; conditions: 50 to 1000 uM
[30] = target: T1, Prothrombin; conditions: 75 to 750 uM
[31] = target: T1, Prothrombin; conditions: 150 to 1000 uM
[32] = target: T1, Prothrombin; conditions: 150 to 1000 uM; remark: listed apart in the source
[33] = target: T1, Prothrombin; conditions: 125 to 1000 uM
[34] = target: T1, Prothrombin; conditions: 125 to 1000 uM; remark: listed apart in the source

COc1ccc([C@@H]2CC(=O)c3c(O)cc(O[C@@H]4O[C@H](CO[C@@H]5O[C@@H](C)[C@H](O)[C@@H](O)[C@H]5O)[C@@H](O)[C@H](O)[C@H]4O)cc3O2)cc1O
inhibition [1]: inactive

C[C@@H]1O[C@@H](OC[C@H]2O[C@@H](Oc3c(-c4ccc(O)c(O)c4)oc4cc(O)cc(O)c4c3=O)[C@H](O)[C@@H](O)[C@@H]2O)[C@H](O)[C@H](O)[C@H]1O
inhibition [1]: inactive

O=c1c(-c2ccc(O)cc2)coc2cc(O)cc(O)c12
inhibition [1]: inactive

Oc1cc(O)c2c(c1)O[C@H](c1ccc(O)c(O)c1)[C@H](O)[C@H]2c1c(O)cc(O)c2c1O[C@H](c1ccc(O)c(O)c1)[C@H](O)C2
inhibition [1]: inactive

O=C(O)/C=C/c1ccc(O)cc1
inhibition [1]: inactive

C[C@@H]1O[C@@H](O[C@H]2[C@H](Oc3cc(O)c4c(c3)O[C@H](c3ccc(O)cc3)CC4=O)O[C@H](CO)[C@@H](O)[C@@H]2O)[C@H](O)[C@H](O)[C@H]1O
inhibition [1]: inactive

O=C1C[C@@H](c2ccc(O)cc2)Oc2cc(O)cc(O)c21
inhibition [1]: inactive

COc1ccc([C@@H]2CC(=O)c3c(O)cc(O)cc3O2)cc1O
inhibition [1]: inactive

O=C(/C=C/c1ccc(O)c(O)c1)O[C@@H]1C[C@](O)(C(=O)O)C[C@@H](O)[C@H]1O
inhibition [1]: inactive

COc1cc(C2Oc3cc([C@H]4Oc5cc(O)cc(O)c5C(=O)[C@@H]4O)ccc3OC2CO)ccc1O (some centres undefined) [SILIBININ]
inhibition [2]: Active | IC50 [3]: 21 µM | IC50 [4]: 3.7 µM | IC50 [5]: 20.9 µM | inhibition [6]: Active | Ka [7]: 5.39 ×10⁴ /M | RU [8]: 1420 | inhibition [9]: Active | inhibition [10]: inactive | inhibition [11]: inactive | inhibition [12]: Active | inhibition [13]: Active | inhibition [14]: Dose-dependent effect | inhibition [15]: Dose-dependent effect

Oc1cc(O)c2cc(O)c(-c3ccc(O)c(O)c3)[o+]c2c1
inhibition [6]: Active | RU [8]: 2250 | inhibition [16]: Dose-dependent effect | inhibition [17]: inactive | inhibition [18]: inactive | inhibition [19]: inactive | inhibition [20]: Active | inhibition [21]: Active | inhibition [22]: inactive | inhibition [14]: Dose-dependent effect | inhibition [15]: Dose-dependent effect | inhibition [23]: Active

O=c1c(O)c(-c2ccc(O)c(O)c2)oc2cc(O)cc(O)c12 [QUERCETIN]
IC50 [3]: 12.1 µM | IC50 [4]: 15.4 µM | IC50 [5]: 30 µM | inhibition [6]: Active | Ka [7]: 2.59 ×10⁷ /M | RU [8]: 1880 | inhibition [16]: Dose-dependent effect | inhibition [17]: inactive | inhibition [18]: inactive | inhibition [19]: inactive | inhibition [20]: Active | inhibition [21]: Active | inhibition [24]: Active | inhibition [25]: Active | inhibition [26]: Active | inhibition [27]: Active | inhibition [22]: inactive | inhibition [28]: Active | inhibition [14]: Dose-dependent effect | inhibition [15]: Dose-dependent effect

O=C(O)c1cc(O)c(O)c(O)c1
inhibition [1]: inactive

O=C(O)Cc1ccc(O)cc1
inhibition [1]: inactive

OC[C@H]1O[C@@H](Oc2cc3c(O[C@@H]4O[C@H](CO)[C@@H](O)[C@H](O)[C@H]4O)cc(O)cc3[o+]c2-c2ccc(O)c(O)c2)[C@H](O)[C@@H](O)[C@@H]1O
Ka [7]: 1.15 ×10² /M | inhibition [14]: inactive | inhibition [15]: Dose-dependent effect | inhibition [29]: inactive | inhibition [30]: inactive

Oc1cc(O)c2c(c1)O[C@H](c1ccc(O)c(O)c1)[C@H](O)C2
inhibition [6]: Active | Ka [7]: 1.92 ×10² /M | inhibition [14]: inactive | inhibition [15]: Dose-dependent effect | inhibition [31]: inactive | inhibition [32]: inactive

Oc1cc(O)c2c(c1)O[C@H](c1ccc(O)c(O)c1)[C@@H](O)C2
inhibition [6]: Active | Ka [7]: 2.03 ×10⁴ /M | inhibition [14]: inactive | inhibition [15]: Dose-dependent effect | inhibition [33]: inactive | inhibition [34]: inactive
